Laboratory results: article PMC5774489 (OncoTargets and therapy, 2018)
Read-outs that look alike come from different tables or passages of the source.

How the values were obtained:
Assay type in all cases: cell-based
[1] = tested on: human normal liver cells (L02); assay: MTT antiproliferative activity, L02; details: 72 h, read-out: IC50, L02
In short: (§1)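 Cells were pre-incubated for 24 h at 37°C in 5% CO2. Medium was replaced with test compound at 10−4, 10−5, 10−6, 10−7 and 10−8 M for 72 h at 37°C. After a PBS wash, MTT was added for at least 4 h at 37°C and OD was read at 570 nm. IC50 (50% cell killing) came from percent viability versus log concentration; mean ± SEM, n=3.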

[2] = tested on: HepG2 human hepatocarcinoma; assay: MTT antiproliferative activity, HepG2; details: read-out: IC50, HepG2
In short: as §1

[3] = tested on: MCF-7 human breast cancer cells; assay: MTT antiproliferative activity, MCF-7; details: read-out: IC50, MCF-7
In short: as §1

[4] = tested on: selected malignant cell lines (B16F10, MCF-7, HCT-116, A549, HepG2); assay: MTT antiproliferative activity, selected malignant cell lines as a panel; details: 72 h, read-out: IC50 values, range over the selected malignant cell lines
In short: as §1

[5] = tested on: A549 human adenocarcinomic alveolar basal epithelial cells; assay: MTT antiproliferative activity, A549; details: read-out: IC50, A549
In short: as §1

[6] = tested on: Helf human embryonic lung fibroblast; assay: MTT antiproliferative activity, Helf; details: 72 h, read-out: IC50, Helf
In short: as §1

[7] = tested on: B16F10 mouse melanoma cells; assay: MTT antiproliferative activity, B16F10; details: read-out: IC50, B16F10
In short: as §1

[8] = tested on: HCT-116 human colon cancer cells; assay: MTT antiproliferative activity, HCT-116; details: read-out: IC50, HCT-116
In short: as §1

[9] = MTT, mean ± SEM, n=3, normal cells

| Compound | IC50 ([1]; Homo sapiens) | IC50 ([2]; Homo sapiens, HepG2, 72 h) | IC50 ([3]; Homo sapiens, MCF7, 72 h) | IC50 [4] | IC50 ([5]; Homo sapiens, A549, 72 h) | IC50 ([6]; Homo sapiens, HELF) | IC50 ([7]; Mus musculus, B16-F10, 72 h) | IC50 ([8]; Homo sapiens, HCT-116, 72 h) | IC50 [1, 9] | IC50 ([2]; MTT, 72 h, mean ± SEM, n=3) | IC50 ([3]; MTT, 72 h, mean ± SEM, n=3) | IC50 ([5]; MTT, 72 h, mean ± SEM, n=3) | IC50 [6, 9] | IC50 ([7]; MTT, 72 h, concentration that caused 50% cell killing, mean ± SEM, n=3) | IC50 ([8]; MTT, 72 h, mean ± SEM, n=3) |
| --- | --- | --- | --- | --- | --- | --- | --- | --- | --- | --- | --- | --- | --- | --- | --- |
| C=C(C)[C@@H]1CC[C@]2(C(=O)O)CC[C@]3(C)[C@H](CC[C@@H]4[C@@]5(C)CC[C@H](O)C(C)(C)[C@@H]5CC[C@]43C)[C@@H]12 [BA, Betulinic acid] | 96.3 ± 7.99 µM | 30.4 ± 5.14 µM | 17.5 ± 1.72 µM | 17.5 to 38.3 µM | 38.3 ± 5.9 µM | 62 ± 8.61 µM | 27 ± 2.5 µM | 27.3 ± 3.28 µM | – | – | – | – | – | – | – |
| N.N.[Cl][Pt][Cl] [Cisplatin] | – | – | – | – | – | – | – | – | 9.17 ± 0.83 µM | 4.77 ± 0.62 µM | 7.83 ± 0.52 µM | 12.7 ± 1.85 µM | 21.8 ± 3.03 µM | 11.7 ± 0.95 µM | 9.45 ± 1.04 µM |
